Measurements from ChEMBL document CHEMBL2396550, “Manzamine A, a marine-derived alkaloid, inhibits accumulation of cholesterol ester in macrophages and suppresses hyperlipidemia and atherosclerosis in vivo” (Bioorg Med Chem, 2013).
The source made the active and inactive calls. No cut-off for these calls is given here.

Columns and labels:
[1] = biological target: T1, Sterol O-acyltransferase 1 (Homo sapiens, UniProt P35610); experiment: Inhibition of macrophage ACAT (unknown origin)
T1 sequence (P35610 whole entry): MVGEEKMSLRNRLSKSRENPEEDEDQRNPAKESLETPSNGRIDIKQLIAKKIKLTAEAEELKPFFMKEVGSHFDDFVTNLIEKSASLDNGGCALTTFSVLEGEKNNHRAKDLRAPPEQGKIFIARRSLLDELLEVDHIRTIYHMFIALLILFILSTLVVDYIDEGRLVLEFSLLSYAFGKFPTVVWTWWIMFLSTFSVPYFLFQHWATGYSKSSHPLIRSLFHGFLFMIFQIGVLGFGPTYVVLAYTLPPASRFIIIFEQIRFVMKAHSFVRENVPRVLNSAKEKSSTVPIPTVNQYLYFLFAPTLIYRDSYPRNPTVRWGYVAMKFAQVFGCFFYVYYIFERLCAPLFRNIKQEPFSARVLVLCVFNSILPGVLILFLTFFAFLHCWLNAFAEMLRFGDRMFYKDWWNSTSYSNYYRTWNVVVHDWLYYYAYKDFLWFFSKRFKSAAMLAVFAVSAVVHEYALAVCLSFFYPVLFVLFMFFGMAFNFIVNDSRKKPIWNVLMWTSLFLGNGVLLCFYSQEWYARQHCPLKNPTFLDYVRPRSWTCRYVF

[2] = Inhibition of microsomal ACAT in cholesterol-fed JW rabbit intestine using [14C]oleoyl-CoA as substrate incubated for 5 mins prior to substrate addition measured after 5 to 10 mins by liquid scintillation counting analysis; type: microsomes, Oryctolagus cuniculus
MDM [3] = experiment: Antihyperlipidemic activity in human MDM assessed as inhibition of acetylated LDL-induced [3H]-cholesterol ester accumulation at 20 uM after 24 hrs by radioscanner analysis in presence of [3H]-oleate-conjugated BSA; type: functional
Summary of the method: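 Monocytes were isolated from healthy-volunteer blood on Ficoll, allowed to adhere for 1 h, then differentiated for 7 days into macrophages in DMEM with 10% pooled human serum. The macrophages were incubated for 24 h at 37 °C in 5% CO2 with 50 μg/mL AcLDL, 0.1 mM BSA-conjugated [3H]oleate and 20 μM sample. Cellular lipids were extracted, [3H]CE was separated by TLC, and it was quantified by radioscanner.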

[4] = biological target: T2, Sterol O-acyltransferase 2 (Homo sapiens, UniProt O75908); experiment: Inhibition of ACAT2 in human MDM assessed as inhibition of acetylated LDL-induced cholesterol ester accumulation after 1 hr by HPLC analysis
T2 sequence (O75908 whole entry): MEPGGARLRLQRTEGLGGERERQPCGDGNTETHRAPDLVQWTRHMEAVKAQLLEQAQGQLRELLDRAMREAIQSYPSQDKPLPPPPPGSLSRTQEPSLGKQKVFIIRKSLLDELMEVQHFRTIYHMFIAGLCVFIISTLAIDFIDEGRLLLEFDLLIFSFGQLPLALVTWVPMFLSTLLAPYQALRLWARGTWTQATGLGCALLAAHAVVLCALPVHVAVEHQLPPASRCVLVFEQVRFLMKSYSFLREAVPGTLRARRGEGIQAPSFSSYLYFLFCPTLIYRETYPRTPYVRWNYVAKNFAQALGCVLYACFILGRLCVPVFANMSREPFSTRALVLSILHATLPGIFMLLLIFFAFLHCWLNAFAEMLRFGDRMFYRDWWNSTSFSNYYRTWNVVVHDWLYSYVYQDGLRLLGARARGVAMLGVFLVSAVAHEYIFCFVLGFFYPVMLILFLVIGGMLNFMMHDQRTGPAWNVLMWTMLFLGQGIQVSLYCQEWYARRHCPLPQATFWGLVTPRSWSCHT

[5] = biological target: T1, Sterol O-acyltransferase 1
Mus musculus [6] = experiment: Antiatherosclerotic activity in apoE-deficient C57BL/6 mouse assessed as decrease in atherosclerotic lesion size in aortic sinus at 30 mg/kg/day administered through feeding measured after 80 days by oil red O/hematoxylin staining assay relative to control; type: functional; design: scale not given: the % may be the effect or the level left
Mus musculus [7] = experiment: Antiatherosclerotic activity in apoE-deficient C57BL/6 mouse assessed as decrease in plasma triglyceride level at 30 mg/kg/day administered through feeding measured after 80 days relative to control; type: functional; design: scale not given: the % may be the effect or the level left
Mus musculus [8] = experiment: Antiatherosclerotic activity in apoE-deficient C57BL/6 mouse assessed as decrease in plasma LDL cholesterol level at 30 mg/kg/day administered through feeding measured after 80 days relative to control; type: functional; design: scale not given: the % may be the effect or the level left
Mus musculus [9] = experiment: Antiatherosclerotic activity in apoE-deficient C57BL/6 mouse assessed as decrease in plasma free cholesterol level at 30 mg/kg/day administered through feeding measured after 80 days relative to control; type: functional; design: scale not given: the % may be the effect or the level left
Mus musculus [10] = experiment: Antiatherosclerotic activity in apoE-deficient C57BL/6 mouse assessed as decrease in total plasma cholesterol level at 30 mg/kg/day administered through feeding measured after 80 days relative to control; type: functional; design: scale not given: the % may be the effect or the level left
[11] = (§1) Inhibition of microsomal ACAT in apoE-deficient mouse peritoneal macrophage using [14C]oleoyl-CoA as substrate assessed as formation of cholesteryl [14C]-oleate […] by TLC analysis
Mus musculus [12] = organism: Mus musculus; experiment: as §1
[13] = (§2) Antihyperlipidemic activity in apoE-deficient mouse peritoneal macrophages assessed as inhibition of acetylated LDL-induced [3H]-cholesterol ester accumulation after 24 hrs by radioscanner analysis in presence of [3H]-oleate-conjugated BSA; type: functional, cell-based; conditions: Peritoneal macrophage cell
Summary of the method: (§3)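 Peritoneal macrophages from apoE-deficient mice, cultured in DMEM with 10% pooled human serum, 37 °C, 5% CO2. [3H]CE accumulation after AcLDL loading was measured by the [3H]oleate/TLC method.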

[14] = tested on: Peritoneal macrophage cell; experiment: as §2; type: functional, cell-based; summary of the method: as §3
[15] = biological target: T3, Sterol O-acyltransferase 2 (Homo sapiens) (UniProt O75908); experiment: (§4) Non-competitive inhibition of human microsomal ACAT2 overexpressed in CHO cells using [14C]oleoyl-CoA as substrate assessed as formation of cholesteryl [14C]-oleate […]
T3 sequence (whole entry): T2 sequence (O75908 whole entry)

[16] = biological target: T2, Sterol O-acyltransferase 2; experiment: as §4
[17] = biological target: T4, Sterol O-acyltransferase 1 (Homo sapiens) (UniProt P35610); experiment: (§5) Non-competitive inhibition of human microsomal ACAT1 overexpressed in CHO cells using [14C]oleoyl-CoA as substrate assessed as formation of cholesteryl [14C]-oleate […]
T4 sequence (whole entry): T1 sequence (P35610 whole entry)

[18] = biological target: T1, Sterol O-acyltransferase 1; experiment: as §5
MDM [19] = experiment: Effect on ACAT expression in human MDM at 5 to 30 uM after 24 hrs by immunoblot analysis; type: functional
Summary of the method: (§6)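 HMDMs exposed 24 h to graded compound concentrations, solubilised in 1% Triton X-100, boiled in SDS sample buffer, then N-glycosidase-treated at 37 °C for 24 h. 10 μg protein run on 10% SDS-PAGE and immunoblotted for human ACAT-1, SR-A (E5) or SR-BI, with β-actin reprobe; band density quantified.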

CHO [20] = experiment: Antihyperlipidemic activity in CHO cells overexpressing human ACAT2 assessed as inhibition of [3H]-cholesterol ester accumulation after 24 hrs by radioscanner analysis in presence of [3H]-oleate-conjugated BSA; type: functional, cell-based; conditions: Cricetulus griseus
Summary of the method: (§7)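 CHO cells stably overexpressing human ACAT-1 or ACAT-2, grown in F-12 HAM with 10% FCS and G418 800 μg/mL. Incubated 24 h in medium with 10% FCS, 0.1 mM [3H]oleate–BSA and graded compound concentrations; no AcLDL. Lipids extracted, [3H]CE separated by TLC and counted by radioscanner.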

CHO [21] = experiment: Antihyperlipidemic activity in CHO cells overexpressing human ACAT1 assessed as inhibition of [3H]-cholesterol ester accumulation after 24 hrs by radioscanner analysis in presence of [3H]-oleate-conjugated BSA; type: functional, cell-based; conditions: Cricetulus griseus; summary of the method: as §7
MDM [22] = experiment: Effect on scavenger receptor-A expression in human MDM at 5 to 30 uM after 24 hrs by immunoblot analysis; type: functional; summary of the method: as §6
MDM [23] = experiment: Effect on scavenger receptor-B1 expression in human MDM at 5 to 30 uM after 24 hrs by immunoblot analysis; type: functional; summary of the method: as §6
[24] = Cytotoxicity against human MDM assessed as cell viability at 50 uM after 24 hrs by WST-8 assay
Summary of the method: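 HMDMs seeded at 1×10^4 per well, treated with compound; viability read by WST-8 assay.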

MDM [25] = experiment: Inhibition of endocytic [125I]-acetylated LDL uptake in human MDM at 50 uM after 5 hrs; type: functional
Summary of the method: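 Day-7 HMDMs in DMEM with 3% BSA, incubated 5 h at 37 °C with 125I-AcLDL (50 μg/mL, 600 cpm/ng) plus compound. Degradation was measured as TCA-soluble, AgNO3-cleared medium radioactivity. Cell-associated counts came from 0.1 M NaOH lysates after ice-cold PBS/1% BSA washes and were normalised to protein.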

[26] = Cytotoxicity against human MDM assessed as inhibition of acetylated LDL-induced [3H]-triglyceride synthesis at 50 uM after 24 hrs by radioscanner analysis in presence of [3H]-oleate-conjugated BSA
Summary of the method: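 HMDMs incubated 24 h with AcLDL 50 μg/mL and 0.1 mM [3H]oleate–BSA with or without compound; extracted lipids assayed for TG-[3H]oleate radioactivity.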

[27] = Cytotoxicity against human MDM assessed as change in cell morphology at 50 uM
[28] = (§8) Antihyperlipidemic activity in human MDM assessed as inhibition of acetylated LDL-induced [3H]-cholesterol ester accumulation after 24 hrs by radioscanner analysis in presence of [3H]-oleate-conjugated BSA; type: functional
Summary of the method: (§9)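 Human monocytes from healthy volunteer blood by Ficoll, adhered 1 h, differentiated 7 days in DMEM with 10% pooled human serum. Monolayers incubated 24 h with AcLDL 50 μg/mL plus 0.1 mM [3H]oleate–BSA with or without compound; lipids extracted, [3H]cholesteryl oleate separated by TLC and counted by radioscanner.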

MDM [29] = experiment: as §8; type: functional; summary of the method: as §9
[30] = biological target: T4, Sterol O-acyltransferase 1 (Homo sapiens); experiment: (§10) Non-competitive inhibition of microsomal ACAT in human MDM using [14C]oleoyl-CoA as substrate assessed as formation of cholesteryl [14C]-oleate […]
[31] = biological target: T1, Sterol O-acyltransferase 1; experiment: as §10
[32] = biological target: T2, Sterol O-acyltransferase 2; experiment: Inhibition of macrophage ACAT2 (unknown origin)
[33] = biological target: T1, Sterol O-acyltransferase 1; experiment: Inhibition of ACAT1 (unknown origin)

CCCCCCCCCN(CC(C)(C)C)C(=O)N[C@H]1CCCC[C@@H]1OC(=O)CCNC(=O)[C@@H]1OC(C)(C)OCC1(C)C
IC50 [1]: 0.032 µM

CN(C)c1ccc(NC(=O)N(C[C@H]2CC[C@H](CN(C(=O)Nc3ccc(N(C)C)cc3)C3CCCCC3)CC2)C2CCCCC2)cc1
IC50 [2]: 0.0076 µM

O=C1CCCN2[C@@H]3[C@@]45CN6CCCC/C=C\CC[C@@]3(C=C(c3nccc7c3[nH]c3ccccc37)[C@@H]4CC6)O[C@]2(CC1)C5
inhibition (MDM [3]): Active

O=CC1=C[C@@]2(O)CC/C=C\CCCCN3CC[C@@H]1[C@]1(C[C@@H]4/C=C\CCCCN4[C@H]12)C3
inhibition (MDM [3]): Active

O[C@H]1/C=C/C[C@]2(O)C=C(c3nccc4c3[nH]c3ccccc34)[C@@H]3CCN(CCCC1)C[C@@]31C[C@@H]3/C=C\CCCCN3[C@H]12
inhibition (MDM [3]): Active

Oc1ccc2[nH]c3c(C4=C[C@@]5(O)CC/C=C\CCCCN6CCC4[C@]4(C[C@@H]7/C=C\CCCCN7[C@H]45)C6)nccc3c2c1 (some centres undefined)
inhibition (MDM [3]): Active

Oc1cccc2c1[nH]c1c(C3=C[C@@]4(O)CC/C=C\CCCCN5CC[C@@H]3[C@]3(CC6/C=C\CCCCN6[C@H]34)C5)nccc12 (some centres undefined)
inhibition (MDM [3]): Active

c1ccc2c(c1)[nH]c1cnccc12
inhibition (MDM [3]): Active

CC(C)c1cc(C(C)C)c(CC(=O)NS(=O)(=O)Oc2c(C(C)C)cccc2C(C)C)c(C(C)C)c1 [AVASIMIBE]
IC50 [4]: 9.2 µM
IC50 [5]: 23.5 µM

O[C@]12C=C(c3nccc4c3[nH]c3ccccc34)[C@@H]3CCN(CCCC/C=C\CC1)C[C@@]31C[C@@H]3/C=C\CCCCN3[C@H]12 [MANZAMINE A]
Activity (Mus musculus [6]): 45%
Activity (Mus musculus [7]): 50%
Activity (Mus musculus [8]): 40%
Activity (Mus musculus [9]): 20%
Activity (Mus musculus [10]): 40%
IC50 [11]: 5.8 µM
inhibition (Mus musculus [12]): Dose-dependent effect
IC50 [13]: 6.2 µM
inhibition [14]: Dose-dependent effect
inhibition [15]: Dose-dependent effect
IC50 [16]: 4.8 µM
inhibition [17]: Dose-dependent effect
IC50 [18]: 6.2 µM
Activity (MDM [19]): inactive
inhibition (CHO [20]): Dose-dependent effect
inhibition (CHO [21]): Dose-dependent effect
Activity (MDM [22]): inactive
Activity (MDM [23]): inactive
Activity [24]: Toxic
inhibition (MDM [25]): Active
Activity [26]: Toxic
Activity [27]: Toxic
IC50 [28]: 4.1 µM
inhibition (MDM [29]): Dose-dependent effect
inhibition (MDM [3]): Active
inhibition [30]: Dose-dependent effect
IC50 [31]: 6.4 µM

CCCCCCCCN1CCc2c(C)c(CC(=O)O)c(C)c(NC(=O)C(C)(C)C)c21 [PACTIMIBE]
IC50 [32]: 3 µM
IC50 [33]: 4.9 µM
